Calls of active or inactive are those of the source. The rule behind the calls is not given here.
Experiments:
[1] = tested on: HL-60; assay: Induction of myeloperoxidase expression in human HL60 cells after 24 hrs by flow cytometry; type: functional
In short: (§1)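 Untreated cells seeded at 1 × 10^5 cells/mL and grown 24 h. Fixed/permeabilised with Cytofix/Cytoperm for 20 min on ice. Stained with mouse anti-MPO mAb (1% v/v) for 1 h at room temperature, then goat anti-mouse IgG-FITC (1% v/v) for 1 h in the dark. Basal intracellular MPO read by flow cytometry.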

[2] = tested on: Raji; assay: Induction of apoptosis in human Raji cells assessed as late apoptotic or secondary necrotic cells at 10 uM after 6 hrs by measuring phosphatidylserine translocation using annexin V-FITC/propidium iodide staining by FACS (reference value: 2.2 %); type: functional
[3] = tested on: HL-60; assay: Growth inhibition against human HL60 cells assessed as cell viability at 10 uM after 48 hrs by trypan blue based microscopic analysis in presence of catalase; type: functional
In short: (§2)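 Raji cells were seeded at 1 × 10^5 cells/mL and HL60 at 5 × 10^4 cells/mL. Medium held SOD (5 U/mL), catalase (30 U/mL) or both, plus 10 μM EGCG, for 48 h. Viable cells counted after trypan blue by hemacytometer; growth rate relative to untreated. Means ± SD of more than three experiments in triplicate wells.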

[4] = tested on: K562; assay: Cytotoxicity against human K562 cells assessed as cell growth inhibition at 10 uM after 7 days by trypan blue based microscopic analysis; type: functional
In short: (§3)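 Cells seeded at 2 × 10^3 cells/mL in culture medium with 1 nM–10 μM compound and cultured 7 days. HL60 and Raji were grown in RPMI 1640, K562 in F-12, UT-7 in IMDM with TPO 10 ng/mL; all media had 10% heat-inactivated FBS, 37 °C, 5% CO2. Viable trypan blue-excluding cells counted by hemacytometer; growth rate = viable treated/viable untreated. Means ± SD.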

[5] = tested on: HL-60; assay: Cytotoxicity against human HL60 cells assessed as cell growth inhibition after 7 days by trypan blue based microscopic analysis; type: functional; in short: as §3
[6] = tested on: UT7; assay: Cytotoxicity against human UT7 cells assessed as cell growth inhibition at 10 uM after 7 days by trypan blue based microscopic analysis; type: functional; in short: as §3
[7] = tested on: Raji; assay: Induction of apoptosis in human Raji cells assessed as late apoptotic or secondary necrotic cells at 10 uM after 12 hrs by measuring phosphatidylserine translocation using annexin V-FITC/propidium iodide staining by FACS (reference value: 2.2 %); type: functional
[8] = tested on: HL-60; assay: Growth inhibition against human HL60 cells assessed as cell viability at 10 uM after 48 hrs by trypan blue based microscopic analysis in presence of superoxide dismutase; type: functional; in short: as §2
[9] = tested on: HL-60; assay: Induction of apoptosis in human HL60 cells assessed as intracellular caspase-3 activation after 24 hrs (reference value: 1.3 %); type: functional
[10] = tested on: HL-60; assay: Growth inhibition against human HL60 cells assessed as cell viability at 10 uM preincubated with N-acetyl-L-cysteine for 30 mins measured after 48 hrs by trypan blue based microscopic analysis; type: functional
In short: (§4)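 Cells preincubated 30 min at 37 °C with 10 mM NAC, then seeded (Raji 1 × 10^5, HL60 5 × 10^4 cells/mL) and treated with 10 μM EGCG for 48 h. Viable cells were counted after trypan blue exclusion by hemacytometer. Growth rate = viable treated/viable untreated cells. Means ± SD of more than three experiments in triplicate wells.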

[11] = tested on: Raji; assay: Growth inhibition against human Raji cells assessed as cell viability at 10 uM after 48 hrs by trypan blue based microscopic analysis in presence of catalase; type: functional; in short: as §2
[12] = tested on: Raji; assay: Induction of apoptosis in human Raji cells assessed as necrotic cells at 10 uM after 6 hrs by measuring phosphatidylserine translocation using annexin V-FITC/propidium iodide staining by FACS (reference value: 3.4 %); type: functional
[13] = tested on: Raji; assay: Induction of apoptosis in human Raji cells assessed as necrotic cells at 10 uM after 12 hrs by measuring phosphatidylserine translocation using annexin V-FITC/propidium iodide staining by FACS (reference value: 3.4 %); type: functional
[14] = tested on: Raji; assay: Induction of apoptosis in human Raji cells assessed as late apoptotic or secondary necrotic cells at 10 uM after 24 hrs by measuring phosphatidylserine translocation using annexin V-FITC/propidium iodide staining by FACS (reference value: 2.2 %); type: functional
[15] = tested on: Raji; assay: Growth inhibition against human Raji cells assessed as cell viability at 10 uM after 48 hrs by trypan blue based microscopic analysis in presence of superoxide dismutase and catalase; type: functional; in short: as §2
[16] = tested on: K562; assay: Induction of 67 kDa laminin receptor expression in human K562 cells after 24 hrs by flow cytometry analysis; type: functional, cell-based
In short: (§5)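 Untreated cells seeded at 1 × 10^5 cells/mL and grown 24 h. Harvested cells labelled with mouse anti-67 LR IgM in 0.5% BSA/PBS for 1 h on ice, then anti-mouse IgM-FITC for 30 min at 4 °C in the dark. Read by flow cytometry.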

[17] = tested on: Raji; assay: Induction of apoptosis in human Raji cells assessed as necrotic cells at 10 uM by measuring phosphatidylserine translocation using annexin V-FITC/propidium iodide staining by FACS; type: functional, cell-based; details: TDE = time-dependent effect
[18] = tested on: Raji; assay: Cell cycle arrest in human Raji cells by assessed as accumulation at subG1 phase at 10 uM using propidium iodide staining by flow cytometry; type: functional
In short: (§6)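 Cells treated with 10 μM EGCG for 48 h, with or without SOD (5 U/mL) plus catalase (30 U/mL) in the medium. Harvested cells permeabilised in PBS with 0.1% Triton X-100 for 5 min on ice, stained with propidium iodide (50 μg/mL), and analysed by flow cytometry for sub-G1 fraction.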

[19] = tested on: K562; assay: Induction of intracellular reactive oxygen species production in human K562 cells at 10 uM after 1 to 3 hrs by flow cytometry; type: functional, cell-based
In short: (§7)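 Cells treated with 10 μM EGCG for 1 and 3 h. Then 1 × 10^5 cells stained with 5 μM H2-DCFDA for 25 min at 37 °C, washed and resuspended in PBS. Oxidised-probe fluorescence read by flow cytometry. Means ± SD of more than three separate experiments.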

[20] = tested on: Raji; assay: Cytotoxicity against human Raji cells assessed as cell growth inhibition after 7 days by trypan blue based microscopic analysis; type: functional; in short: as §3
[21] = tested on: Raji; assay: Induction of intracellular reactive oxygen species production in human Raji cells at 10 uM after 1 to 3 hrs by flow cytometry; type: functional, cell-based; in short: as §7
[22] = tested on: HL-60; assay: Cell cycle arrest in human HL60 cells by assessed as accumulation at subG1 phase at 10 uM using propidium iodide staining by flow cytometry in presence of superoxide dismutase and catalase; type: functional; in short: as §6
[23] = tested on: HL-60; assay: Induction of intracellular reactive oxygen species production in human HL60 cells at 10 uM after 1 to 3 hrs by flow cytometry; type: functional, cell-based; in short: as §7
[24] = tested on: Raji; assay: Induction of myeloperoxidase expression in human Raji cells after 24 hrs by flow cytometry; type: functional; in short: as §1
[25] = tested on: HL-60; assay: Cell cycle arrest in human HL60 cells by assessed as accumulation at subG1 phase at 10 uM using propidium iodide staining by flow cytometry; type: functional; in short: as §6
[26] = tested on: HL-60; assay: Induction of 67 kDa laminin receptor expression in human HL60 cells after 24 hrs by flow cytometry analysis; type: functional, cell-based; in short: as §5
[27] = tested on: HL-60; assay: Induction of apoptosis in human HL60 cells assessed as intracellular caspase-3 activation after 48 hrs (reference value: 1.3 %); type: functional
[28] = tested on: Raji; assay: Induction of apoptosis in human Raji cells assessed as intracellular caspase-3 activation after 24 hrs (reference value: 3.4 %); type: functional
[29] = tested on: Raji; assay: Induction of apoptosis in human Raji cells assessed as necrotic cells at 10 uM after 24 hrs by measuring phosphatidylserine translocation using annexin V-FITC/propidium iodide staining by FACS (reference value: 3.4 %); type: functional
[30] = tested on: HL-60; assay: Growth inhibition against human HL60 cells assessed as cell viability at 10 uM after 24 hrs by trypan blue based microscopic analysis; type: functional
[31] = tested on: Raji; assay: Growth inhibition against human Raji cells assessed as cell viability at 10 uM after 48 hrs by trypan blue based microscopic analysis in presence of superoxide dismutase; type: functional; in short: as §2
[32] = tested on: Raji; assay: Induction of apoptosis in human Raji cells assessed as intracellular caspase-3 activation after 48 hrs (reference value: 3.4 %); type: functional
[33] = tested on: Raji; assay: Growth inhibition against human Raji cells assessed as cell viability at 10 uM after 24 hrs by trypan blue based microscopic analysis; type: functional
[34] = tested on: Raji; assay: Cell cycle arrest in human Raji cells by assessed as accumulation at subG1 phase at 10 uM using propidium iodide staining by flow cytometry in presence of superoxide dismutase and catalase; type: functional; in short: as §6
[35] = tested on: HL-60; assay: Growth inhibition against human HL60 cells assessed as cell viability at 10 uM after 48 hrs by trypan blue based microscopic analysis in presence of superoxide dismutase and catalase; type: functional; in short: as §2
[36] = tested on: Raji; assay: Growth inhibition against human Raji cells assessed as cell viability at 10 uM preincubated with N-acetyl-L-cysteine for 30 mins measured after 48 hrs by trypan blue based microscopic analysis; type: functional; in short: as §4
[37] = tested on: Raji; assay: Induction of apoptosis in human Raji cells assessed as early apoptotic cells at 10 uM after 24 hrs by measuring phosphatidylserine translocation using annexin V-FITC/propidium iodide staining by FACS (reference value: 3.7 %); type: functional
[38] = tested on: Raji; assay: Induction of apoptosis in human Raji cells assessed as early apoptotic cells at 10 uM after 12 hrs by measuring phosphatidylserine translocation using annexin V-FITC/propidium iodide staining by FACS (reference value: 3.7 %); type: functional
[39] = tested on: K562; assay: Induction of myeloperoxidase expression in human K562 cells after 24 hrs by flow cytometry; type: functional; in short: as §1
[40] = tested on: Raji; assay: Induction of apoptosis in human Raji cells assessed as early apoptotic cells at 10 uM after 6 hrs by measuring phosphatidylserine translocation using annexin V-FITC/propidium iodide staining by FACS (reference value: 3.7 %); type: functional

**Q.** Which Activity [1] does the source give for `O=C(O[C@@H]1Cc2c(O)cc(O)cc2O[C@@H]1c1cc(O)c(O)c(O)c1)c1cc(O)c(O)c(O)c1` [EPIGALOCATECHIN GALLATE] here?
**A.** Its Activity is 49.2%.

**Q.** What about the Activity [2] of the same compound?
**A.** The Activity was 4.5%.

**Q.** What about the “growth inhibition (GI)” value [3] of the same compound?
**A.** The value was “Active”.

**Q.** And the “growth inhibition (GI)” value [4]?
**A.** The value was “inactive”.

**Q.** And the “growth inhibition (GI)” value [5]?
**A.** Its value is “Dose-dependent effect”.

**Q.** And the “growth inhibition (GI)” value [6]?
**A.** Its value is “inactive”.

**Q.** And the Activity [7]?
**A.** The Activity was 7.8%.

**Q.** What about the “growth inhibition (GI)” value [8] of the same compound?
**A.** Its value is “Active”.

**Q.** What about the Activity [9] of the same compound?
**A.** Its Activity is 2.7%.

**Q.** And the “growth inhibition (GI)” value [10]?
**A.** The value was “Active”.

**Q.** What about the “growth inhibition (GI)” value [11] of the same compound?
**A.** The value was “Active”.

**Q.** And the Activity [12]?
**A.** Its Activity is 5.3%.

**Q.** What about the Activity [13] of the same compound?
**A.** Its Activity is 6.7%.

**Q.** And the Activity [14]?
**A.** Its Activity is 13%.

**Q.** And the “growth inhibition (GI)” value [15]?
**A.** Its value is “inactive”.

**Q.** And the Activity [16]?
**A.** Its Activity is “Active”.

**Q.** And the Activity [17]?
**A.** Its Activity is “tde”.

**Q.** And the Activity [18]?
**A.** The Activity was 3.8%.

**Q.** What about the Activity [19] of the same compound?
**A.** The Activity was “inactive”.

**Q.** What about the “growth inhibition (GI)” value [20] of the same compound?
**A.** Its value is “Dose-dependent effect”.

**Q.** And the Activity [21]?
**A.** Its Activity is “inactive”.

**Q.** What about the Activity [22] of the same compound?
**A.** Its Activity is 2.6%.

**Q.** What about the Activity [23] of the same compound?
**A.** Its Activity is “inactive”.

**Q.** What about the Activity [24] of the same compound?
**A.** Its Activity is 4.5%.

**Q.** What about the Activity [25] of the same compound?
**A.** Its Activity is 45.9%.

**Q.** What about the Activity [26] of the same compound?
**A.** The Activity was “Active”.

**Q.** And the Activity [27]?
**A.** Its Activity is 4.2%.

**Q.** And the Activity [28]?
**A.** Its Activity is 3.5%.

**Q.** And the Activity [29]?
**A.** Its Activity is 14.9%.

**Q.** What about the Activity [30] of the same compound?
**A.** The Activity was “Active”.

**Q.** What about the “growth inhibition (GI)” value [31] of the same compound?
**A.** The value was “Active”.

**Q.** What about the Activity [32] of the same compound?
**A.** Its Activity is 5.4%.

**Q.** What about the Activity [33] of the same compound?
**A.** The Activity was “Active”.

**Q.** And the Activity [34]?
**A.** The Activity was 5.9%.

**Q.** What about the “growth inhibition (GI)” value [35] of the same compound?
**A.** Its value is “inactive”.

**Q.** And the “growth inhibition (GI)” value [36]?
**A.** Its value is “Active”.

**Q.** What about the Activity [37] of the same compound?
**A.** Its Activity is 8.5%.

**Q.** What about the Activity [38] of the same compound?
**A.** Its Activity is 7.7%.

**Q.** What about the Activity [39] of the same compound?
**A.** Its Activity is 14.3%.

**Q.** What about the Activity [40] of the same compound?
**A.** Its Activity is 5.1%.

Reference: ChEMBL document CHEMBL1772988, “(-)-Epigallocatechin-3-O-gallate induces nonapoptotic cell death in leukemia cells independent of the 67 kDa laminin receptor” (2011)
